Measured values as given in ChEMBL document CHEMBL2424590, “4-[18F]Fluoro-m-hydroxyphenethylguanidine: a radiopharmaceutical for quantifying regional cardiac sympathetic nerve density with positron emission tomography” (J Med Chem, 2013).

Tests used:
Blood = experiment: Biodistribution in Sprague-Dawley rat blood at 20 to 120 uCi, iv after 120 mins by gamma counting analysis; type: ADME, organism-based; conditions: in vivo, 2 h
How it was run: (§1)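 Sprague-Dawley rats (280–330 g), 2 male and 2 female per time point (5, 30, 60, 120 min), under light isoflurane, received a tail-vein bolus of 20–120 μCi tracer in 0.05–0.10 mL isotonic 60 mM sodium phosphate, pH 5.4. Tissues were weighed and gamma-counted. Decay-corrected dpm/g was normalized to injected dpm per kg body weight (%ID·kg/g).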

Ovary [1] = experiment: Biodistribution in Sprague-Dawley rat ovary at 20 to 120 uCi, iv after 30 mins by gamma counting analysis; type: ADME, organism-based, Female gonad; conditions: in vivo, 0.5 h
How it was run: as §1, with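 “g)” for “g), 2 male and 2 female per time point (5, 30, 60, 120 min),”, “isoflurane” for “isoflurane,”, “Sampling was at 5, 30, 60 or 120 min. […]” for “Tissues”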

[2] = Drug metabolism in rhesus macaque monkey spinal column assessed as fluorine-18 level at 5 to 6 mCi, iv after 90 mins by transaxial PET analysis; type: ADME, organism-based, Macaca mulatta; conditions: in vivo, 1.5 h
[3] = Drug uptake in rhesus macaque monkey heart at 5 to 6 mCi, iv after 90 mins by PET analysis in presence of 0.010 mg/kg to 1 mg/kg desipramine; type: ADME, organism-based, Macaca mulatta; conditions: in vivo, 1.5 h
How it was run: (§2)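 Same monkey for all studies. Desipramine (0.010, 0.0316, 0.10 or 1.0 mg/kg; n = 1 each) in 2.0 mL saline infused i.v. over 20 min, with tracer injected 10 min after the infusion ended; 4 control studies. ROIs on myocardium and basal LV blood pool drawn on summed final four frames. Cp(t) derived from Cwb(t) × intact fraction × Cp/Cwb. Ki from compartmental modelling and Kp as Patlak slope, fitted against DMI dose to a variable-slope sigmoidal model.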

Nucleic Acid = experiment: Ratio of drug level in heart to liver in rhesus macaque monkey at 5 to 6 mCi, iv after 90 mins by PET analysis; type: ADME, organism-based, Macaca mulatta; conditions: in vivo, 1.5 h
Rattus norvegicus [4] = experiment: Biodistribution in Sprague-Dawley rat eyeballs at 20 to 120 uCi, iv after 5 mins by gamma counting analysis; type: ADME, organism-based, Eyeball of camera-type eye; conditions: in vivo; how it was run: as §1
Plasma = experiment: Metabolic stability in rhesus macaque monkey plasma assessed as retention time of [18F]-2-fluoro-5-(2-guanidinoethyl)phenyl hydrogen sulfate at 5 to 6 mCi, iv by RP-HPLC analysis; type: ADME, organism-based, Macaca mulatta; conditions: in vivo
How it was run: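 Six venous samples (1.5–2.0 mL; typically 1, 2, 4, 10, 30, 60 min) drawn during the monkey PET scan into heparin and centrifuged 1 min at 12000 × g. Plasma deproteinised with HClO₄ (final 0.4 N), spun, neutralised with KOH to pH 7.0–7.5 and filtered twice (0.22 μm). Analysed by reverse-phase HPLC (10% EtOH in 60 mM NaH₂PO₄, pH 5.4, 1.0 mL/min) with NaI(Tl) radiodetection. Decay-corrected intact fraction per sample; T1/2 is the time at which 50% of plasma activity is metabolite.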

Kidney = experiment: Biodistribution in Sprague-Dawley rat kidney at 20 to 120 uCi, iv after 30 mins by gamma counting analysis; type: ADME, organism-based; conditions: in vivo, 0.5 h; how it was run: as §1
Ovary [5] = experiment: Biodistribution in Sprague-Dawley rat ovary at 20 to 120 uCi, iv after 120 mins by gamma counting analysis; type: ADME, organism-based, Female gonad; conditions: in vivo, 2 h
How it was run: as §1, with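 “g)” for “g), 2 male and 2 female per time point (5, 30, 60, 120 min),”, “isoflurane” for “isoflurane,”, “Sampling was at 5, 30, 60 or 120 min. […]” for “Tissues”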

Ovary [6] = experiment: Biodistribution in Sprague-Dawley rat ovary at 20 to 120 uCi, iv after 5 mins by gamma counting analysis; type: ADME, organism-based, Female gonad; conditions: in vivo
How it was run: as §1, with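 “g)” for “g), 2 male and 2 female per time point (5, 30, 60, 120 min),”, “isoflurane” for “isoflurane,”, “Sampling was at 5, 30, 60 or 120 min. […]” for “Tissues”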

Rattus norvegicus [7] = experiment: Biodistribution in Sprague-Dawley rat eyeballs at 20 to 120 uCi, iv after 120 mins by gamma counting analysis; type: ADME, organism-based, Eyeball of camera-type eye; conditions: in vivo, 2 h; how it was run: as §1
Rattus norvegicus [8] = experiment: Biodistribution in Sprague-Dawley rat stomach at 20 to 120 uCi, iv after 30 mins by gamma counting analysis; type: ADME, organism-based; conditions: in vivo, 0.5 h
How it was run: (§3)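 Male and female rats (2 per sex per time point, 280–330 g) under light isoflurane given tail-vein bolus of 20–120 μCi tracer in 0.05–0.10 mL isotonic 60 mM sodium phosphate, pH 5.4. Tissues sampled at 5, 30, 60 or 120 min, weighed and gamma-counted. Decay-corrected dpm per gram normalised to injected dpm and body weight, given as %ID·kg/g.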

Rattus norvegicus [9] = experiment: Biodistribution in Sprague-Dawley rat eyeballs at 20 to 120 uCi, iv after 30 mins by gamma counting analysis; type: ADME, organism-based, Eyeball of camera-type eye; conditions: in vivo, 0.5 h; how it was run: as §1
[10] = Drug metabolism in rhesus macaque monkey spinal column assessed as fluorine-18 level at 5 to 6 mCi, iv after 90 mins by sagittal PET analysis; type: ADME, organism-based, Macaca mulatta; conditions: in vivo, 1.5 h
Bone = experiment: Biodistribution in Sprague-Dawley rat bone at 20 to 120 uCi, iv after 5 mins by gamma counting analysis; type: ADME, organism-based, Bone element; conditions: in vivo; how it was run: as §1
Spleen = experiment: Biodistribution in Sprague-Dawley rat spleen at 20 to 120 uCi, iv after 5 mins by gamma counting analysis; type: ADME, organism-based; conditions: in vivo; how it was run: as §3
Adrenal = experiment: Biodistribution in Sprague-Dawley rat adrenal at 20 to 120 uCi, iv after 5 mins by gamma counting analysis; type: ADME, organism-based, Adrenal tissue; conditions: in vivo; how it was run: as §1
Testes = experiment: Biodistribution in Sprague-Dawley rat testes at 20 to 120 uCi, iv after 5 mins by gamma counting analysis; type: ADME, organism-based, Testis; conditions: in vivo; how it was run: as §3
Heart = experiment: Biodistribution in Sprague-Dawley rat heart at 20 to 120 uCi, iv after 30 mins by gamma counting analysis; type: ADME, organism-based; conditions: in vivo, 0.5 h; how it was run: as §1
[11] = Drug uptake in rhesus macaque monkey myocardium at 0.1 mCi by compartmental modeling analysis; type: ADME, tissue-based, Macaca mulatta; how it was run: as §2

Drug uptake (Blood): 0.009 % ID/g | Drug uptake (Ovary [1]): 0.171 %IDKg/g | Drug metabolism [2]: Active | Drug uptake [3]: Not Active | Ratio (Nucleic Acid): 2.5 | Drug uptake (Rattus norvegicus [4]): 0.039 %IDKg/g | Retention_time (Plasma): 8.2 min | Drug uptake (Kidney): 0.183 %IDKg/g | Drug uptake (Ovary [5]): 0.129 %IDKg/g | Drug uptake (Ovary [6]): 0.194 %IDKg/g | Drug uptake (Rattus norvegicus [7]): 0.026 %IDKg/g | Drug uptake (Rattus norvegicus [8]): 0.11 %IDKg/g | Drug uptake (Rattus norvegicus [9]): 0.04 %IDKg/g | Drug metabolism [10]: Active | Drug uptake (Bone): 0.06 %ID·kg/g | Drug uptake (Spleen): 0.268 %IDKg/g | Drug uptake (Adrenal): 0.203 %IDKg/g | Drug uptake (Testes): 0.018 %IDKg/g | Drug uptake (Heart): 0.602 %IDKg/g | Ki [11]: 0.341 mL/min/g
SMILES: N=C(N)NCCc1ccc([18F])c(O)c1
